From ChEMBL document CHEMBL2434857, “Imidazopyridazines as potent inhibitors of Plasmodium falciparum calcium-dependent protein kinase 1 (PfCDPK1): Preparation and evaluation of pyrazole linked analogues” (Bioorg Med Chem Lett, 2013) come the findings set out here.

Activity calls are given as the source filed them. The calls are words filed in the database; no cut-off is given here.

A short description of series [1]: Inhibition of full length recombinant Plasmodium falciparum CDPK1 using MTIP as substrate assessed as amount of ATP remaining after 1 hr by luminescence assay.
The next series relates to Plasmodium falciparum. Description: Antiparasitic activity against Plasmodium falciparum assessed as parasite growth inhibition after 48 hrs by hydroethidine staining-based flow cytometric analysis. In kind it is functional, organism-based. The gist of the method:
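Compounds diluted into 2% DMSO were added to cultured parasites 24 h post-invasion and incubated under static conditions. Cells were harvested 48 h later and stained for parasite DNA with hydroethidine for flow cytometry. Growth inhibition (%) = (1 − parasitaemia of treated culture / parasitaemia of control culture) × 100, and EC50 was derived from it.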
A general note: A flow cytometer gives signals particle by particle.

The nature of series [2]: Lipophilicity, log D of the compound in octanol-phosphate buffered saline at 100 uM after 12 hrs by shake flask method. It counts as physicochemical.
The nature of series [3]: Apparent permeability of the compound at 50 to 200 uM after 5 hrs by PAMPA. In kind it is ADME. On the technique in general: The PAMPA barrier holds no transporters, so it reflects passive diffusion.
The species named for series [4] is Homo sapiens. As to the kind of experiment: Inhibition of human VEGFR at 1 uM.
The target of series [5] is Myosin light chain kinase, smooth muscle (Homo sapiens) (UniProt Q15746). As to the kind of experiment: Inhibition of human SmMLCK at 1 uM.
For series [6], the target named is Serine/threonine-protein kinase N2 (Homo sapiens) (UniProt Q16513). As to the kind of experiment: Inhibition of human PRK2 at 1 uM.
For series [7], the target named is Aurora kinase B (Homo sapiens) (UniProt Q96GD4). Description: Inhibition of human Aurora kinase B at 1 uM.
The target in series [8] is Fibroblast growth factor receptor 1 (Homo sapiens) (UniProt P11362). As to the kind of experiment: Inhibition of human FGFR1 at 1 uM.
In series [9] the target is Mitogen-activated protein kinase kinase kinase 11 (Homo sapiens) (UniProt Q16584). Description: Inhibition of human MLK3 at 1 uM.
In series [10] the target is Ribosomal protein S6 kinase alpha-5 (Homo sapiens) (UniProt O75582). Description: Inhibition of human MSK1 at 1 uM.
Series [11] deals with Serine/threonine-protein kinase Chk2 (Homo sapiens) (UniProt O96017). Description: Inhibition of human CHK2 at 1 uM.
The target in series [12] is NUAK family SNF1-like kinase 1 (Homo sapiens) (UniProt O60285). As to the kind of experiment: Inhibition of human NUAK1 at 1 uM.
Series [13] addresses Serine/threonine-protein kinase pim-1 (Homo sapiens) (UniProt P11309). Description: Inhibition of human PIM1 at 1 uM.
The target of series [14] is Tyrosine-protein kinase Yes (Homo sapiens) (UniProt P07947). Description: Inhibition of human YES1 at 1 uM.
Series [15] concerns the target Misshapen-like kinase 1 (Homo sapiens) (UniProt Q8N4C8). As to the kind of experiment: Inhibition of human MINK1 at 1 uM.
Series [16] concerns the target Proto-oncogene tyrosine-protein kinase Src (Homo sapiens) (UniProt P12931). As to the kind of experiment: Inhibition of human SRC at 1 uM.
In series [17] the target is MAP kinase-interacting serine/threonine-protein kinase 1 (Homo sapiens) (UniProt Q9BUB5). As to the kind of experiment: Inhibition of human MNK1 at 1 uM.
The target of series [18] is Interleukin-1 receptor-associated kinase 4 (Homo sapiens) (UniProt Q9NWZ3). As to the kind of experiment: Inhibition of human IRAK4 at 1 uM.
In series [19] the target is Mitogen-activated protein kinase kinase kinase kinase 2 (Homo sapiens) (UniProt Q12851). As to the kind of experiment: Inhibition of human GCK at 1 uM.
Series [20] deals with Serine/threonine-protein kinase D1 (Homo sapiens) (UniProt Q15139). Description: Inhibition of human PKD1 at 1 uM.
The target in series [21] is Tyrosine-protein kinase Lck (Homo sapiens) (UniProt P06239). As to the kind of experiment: Inhibition of human LCK at 1 uM.
Series [22] concerns the target Mitogen-activated protein kinase kinase kinase 9 (Homo sapiens) (UniProt P80192). As to the kind of experiment: Inhibition of human MLK1 at 1 uM.
The target of series [23] is Receptor tyrosine-protein kinase erbB-4 (Homo sapiens) (UniProt Q15303). Description: Inhibition of human HER4 at 1 uM.
The target of series [24] is Ephrin type-A receptor 2 (Homo sapiens) (UniProt P29317). As to the kind of experiment: Inhibition of human EPHA2 at 1 uM.
The target of series [25] is Serine/threonine-protein kinase Chk1 (Homo sapiens) (UniProt O14757). Description: Inhibition of human CHK1 at 1 uM.
The target in series [26] is Serine/threonine-protein kinase BRSK2 (Homo sapiens) (UniProt Q8IWQ3). Description: Inhibition of human BRSK2 at 1 uM.
Series [27] concerns the target MAP kinase-interacting serine/threonine-protein kinase 2 (Homo sapiens) (UniProt Q9HBH9). Description: Inhibition of human MNK2 at 1 uM.
For series [28], the target named is Tyrosine-protein kinase BTK (Homo sapiens) (UniProt Q06187). Description: Inhibition of human BTK at 1 uM.
Series [29] concerns the target Casein kinase II (Homo sapiens) (UniProt P67870+P68400+P19784). As to the kind of experiment: Inhibition of human CK2 at 1 uM. It counts as protein-complex assay.
Series [30] has as its target Serine/threonine-protein kinase PAK 4 (Homo sapiens) (UniProt O96013). As to the kind of experiment: Inhibition of human PAK4 at 1 uM.
Series [31] addresses Ribosomal protein S6 kinase alpha-1 (Homo sapiens) (UniProt Q15418). As to the kind of experiment: Inhibition of human RSK1 at 1 uM.
In series [32] the target is Rho-associated protein kinase 2 (Homo sapiens) (UniProt O75116). As to the kind of experiment: Inhibition of human ROCK2 at 1 uM.
Series [33] has as its target Phosphorylase kinase (Homo sapiens) (UniProt P15735+P46020+P46019+Q93100+Q16816). Description: Inhibition of human PHK at 1 uM. In kind it is protein-complex assay.
For series [34], the target named is Serine/threonine-protein kinase 3 (Homo sapiens) (UniProt Q13188). Description: Inhibition of human MST2 at 1 uM.
For series [35], the target named is Dual specificity tyrosine-phosphorylation-regulated kinase 1A (Homo sapiens) (UniProt Q13627). As to the kind of experiment: Inhibition of human DRYK1A at 1 uM.
The species named for series [36] is Homo sapiens. As to the kind of experiment: Inhibition of human CK1 at 1 uM.
Series [37] deals with MAP/microtubule affinity-regulating kinase 3 (Homo sapiens) (UniProt P27448). Description: Inhibition of human MARK3 at 1 uM.
Series [38] deals with Maternal embryonic leucine zipper kinase (Homo sapiens) (UniProt Q14680). Description: Inhibition of human MELK at 1 uM.

Chain of NUAK family SNF1-like kinase 1 (Homo sapiens) (O60285 whole entry): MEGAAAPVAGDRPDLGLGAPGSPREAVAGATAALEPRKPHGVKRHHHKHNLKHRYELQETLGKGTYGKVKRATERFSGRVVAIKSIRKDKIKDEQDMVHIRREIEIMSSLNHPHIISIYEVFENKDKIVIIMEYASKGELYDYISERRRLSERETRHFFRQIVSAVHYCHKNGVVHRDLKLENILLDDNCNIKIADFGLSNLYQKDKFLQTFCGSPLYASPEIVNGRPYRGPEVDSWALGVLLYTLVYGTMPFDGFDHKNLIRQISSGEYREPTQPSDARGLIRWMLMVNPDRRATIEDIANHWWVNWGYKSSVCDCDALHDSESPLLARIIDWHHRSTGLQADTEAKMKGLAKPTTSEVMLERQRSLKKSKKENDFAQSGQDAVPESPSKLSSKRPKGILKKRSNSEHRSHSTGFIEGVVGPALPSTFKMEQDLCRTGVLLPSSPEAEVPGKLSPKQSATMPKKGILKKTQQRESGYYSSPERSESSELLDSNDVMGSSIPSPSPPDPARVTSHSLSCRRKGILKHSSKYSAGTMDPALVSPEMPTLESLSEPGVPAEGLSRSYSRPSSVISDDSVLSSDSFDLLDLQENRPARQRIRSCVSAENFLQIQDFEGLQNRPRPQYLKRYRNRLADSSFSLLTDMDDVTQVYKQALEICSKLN
Chain of Myosin light chain kinase, smooth muscle (Homo sapiens) (Q15746 whole entry): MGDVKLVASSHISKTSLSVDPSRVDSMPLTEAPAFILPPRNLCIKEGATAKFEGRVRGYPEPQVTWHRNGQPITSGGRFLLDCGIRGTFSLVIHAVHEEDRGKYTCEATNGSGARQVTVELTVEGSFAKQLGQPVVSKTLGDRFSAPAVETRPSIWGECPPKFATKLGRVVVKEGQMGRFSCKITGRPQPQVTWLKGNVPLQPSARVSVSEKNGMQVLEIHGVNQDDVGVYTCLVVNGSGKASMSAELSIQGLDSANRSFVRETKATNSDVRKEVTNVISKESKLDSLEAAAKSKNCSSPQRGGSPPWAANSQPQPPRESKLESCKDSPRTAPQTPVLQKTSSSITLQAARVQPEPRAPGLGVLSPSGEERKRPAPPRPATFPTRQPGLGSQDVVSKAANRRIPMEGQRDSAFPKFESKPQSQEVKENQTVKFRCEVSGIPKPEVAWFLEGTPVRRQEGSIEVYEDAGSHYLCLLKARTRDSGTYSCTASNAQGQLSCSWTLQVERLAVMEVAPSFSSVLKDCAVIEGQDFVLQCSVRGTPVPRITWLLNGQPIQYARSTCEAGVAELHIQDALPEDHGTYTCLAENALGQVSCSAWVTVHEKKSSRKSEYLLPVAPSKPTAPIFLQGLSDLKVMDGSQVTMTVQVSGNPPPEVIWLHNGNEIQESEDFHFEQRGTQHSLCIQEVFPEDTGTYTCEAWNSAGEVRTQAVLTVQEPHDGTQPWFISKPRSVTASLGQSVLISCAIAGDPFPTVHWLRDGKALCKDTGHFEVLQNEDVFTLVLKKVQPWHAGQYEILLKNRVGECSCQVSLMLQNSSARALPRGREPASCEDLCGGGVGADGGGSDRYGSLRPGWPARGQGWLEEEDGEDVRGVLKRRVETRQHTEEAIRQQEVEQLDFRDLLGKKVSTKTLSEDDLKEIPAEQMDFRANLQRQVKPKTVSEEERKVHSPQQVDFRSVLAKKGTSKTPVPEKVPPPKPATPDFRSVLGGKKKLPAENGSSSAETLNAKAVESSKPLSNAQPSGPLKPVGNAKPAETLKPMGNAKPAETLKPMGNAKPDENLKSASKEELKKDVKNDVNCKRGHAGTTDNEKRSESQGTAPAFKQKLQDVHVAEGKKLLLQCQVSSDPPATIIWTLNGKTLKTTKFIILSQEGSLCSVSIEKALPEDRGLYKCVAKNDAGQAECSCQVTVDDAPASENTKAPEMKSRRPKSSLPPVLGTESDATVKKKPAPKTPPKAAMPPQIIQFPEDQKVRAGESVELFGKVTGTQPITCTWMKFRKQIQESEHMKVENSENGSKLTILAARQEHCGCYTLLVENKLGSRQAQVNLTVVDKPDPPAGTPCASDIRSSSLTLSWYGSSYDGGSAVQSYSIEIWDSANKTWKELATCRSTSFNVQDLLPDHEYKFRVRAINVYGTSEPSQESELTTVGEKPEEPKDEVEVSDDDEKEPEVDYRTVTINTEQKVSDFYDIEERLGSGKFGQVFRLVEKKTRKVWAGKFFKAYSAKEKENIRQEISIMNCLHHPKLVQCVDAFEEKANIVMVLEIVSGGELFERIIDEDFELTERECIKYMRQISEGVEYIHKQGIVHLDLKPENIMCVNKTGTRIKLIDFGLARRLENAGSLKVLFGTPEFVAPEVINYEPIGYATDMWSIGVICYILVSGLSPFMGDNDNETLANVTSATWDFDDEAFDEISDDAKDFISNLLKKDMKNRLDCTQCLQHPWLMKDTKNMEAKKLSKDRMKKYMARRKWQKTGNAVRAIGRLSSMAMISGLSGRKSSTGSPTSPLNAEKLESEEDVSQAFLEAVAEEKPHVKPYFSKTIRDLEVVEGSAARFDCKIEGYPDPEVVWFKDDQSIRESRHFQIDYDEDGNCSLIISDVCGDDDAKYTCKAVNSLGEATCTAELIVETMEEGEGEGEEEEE
Chain of Serine/threonine-protein kinase N2 (Homo sapiens) (Q16513 whole entry, looked up): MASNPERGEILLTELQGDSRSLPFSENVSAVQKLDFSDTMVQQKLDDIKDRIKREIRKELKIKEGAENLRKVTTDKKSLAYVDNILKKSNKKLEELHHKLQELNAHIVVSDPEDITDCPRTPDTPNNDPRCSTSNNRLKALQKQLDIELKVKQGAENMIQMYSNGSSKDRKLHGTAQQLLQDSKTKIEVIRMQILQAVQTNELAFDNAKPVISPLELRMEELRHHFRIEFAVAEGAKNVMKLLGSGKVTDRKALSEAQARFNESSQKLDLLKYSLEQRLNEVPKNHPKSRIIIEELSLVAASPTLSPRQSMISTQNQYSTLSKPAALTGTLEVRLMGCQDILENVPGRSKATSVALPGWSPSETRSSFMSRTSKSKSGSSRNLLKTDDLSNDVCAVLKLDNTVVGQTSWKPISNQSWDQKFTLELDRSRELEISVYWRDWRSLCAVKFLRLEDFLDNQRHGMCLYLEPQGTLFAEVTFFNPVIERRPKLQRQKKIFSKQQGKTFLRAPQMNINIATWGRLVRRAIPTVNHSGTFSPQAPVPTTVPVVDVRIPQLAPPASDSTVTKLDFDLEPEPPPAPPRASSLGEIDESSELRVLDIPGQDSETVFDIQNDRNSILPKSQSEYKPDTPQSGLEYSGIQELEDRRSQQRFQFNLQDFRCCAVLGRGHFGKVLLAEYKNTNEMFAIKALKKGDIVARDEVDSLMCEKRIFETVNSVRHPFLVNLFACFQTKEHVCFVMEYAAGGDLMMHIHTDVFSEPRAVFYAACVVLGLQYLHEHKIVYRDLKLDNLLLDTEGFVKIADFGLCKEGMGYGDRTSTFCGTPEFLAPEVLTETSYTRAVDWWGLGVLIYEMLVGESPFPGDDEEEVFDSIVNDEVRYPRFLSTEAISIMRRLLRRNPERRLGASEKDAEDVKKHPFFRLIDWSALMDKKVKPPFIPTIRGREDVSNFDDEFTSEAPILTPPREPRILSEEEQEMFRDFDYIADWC
Chain of Proto-oncogene tyrosine-protein kinase Src (Homo sapiens) (P12931 2-536 limits assumed): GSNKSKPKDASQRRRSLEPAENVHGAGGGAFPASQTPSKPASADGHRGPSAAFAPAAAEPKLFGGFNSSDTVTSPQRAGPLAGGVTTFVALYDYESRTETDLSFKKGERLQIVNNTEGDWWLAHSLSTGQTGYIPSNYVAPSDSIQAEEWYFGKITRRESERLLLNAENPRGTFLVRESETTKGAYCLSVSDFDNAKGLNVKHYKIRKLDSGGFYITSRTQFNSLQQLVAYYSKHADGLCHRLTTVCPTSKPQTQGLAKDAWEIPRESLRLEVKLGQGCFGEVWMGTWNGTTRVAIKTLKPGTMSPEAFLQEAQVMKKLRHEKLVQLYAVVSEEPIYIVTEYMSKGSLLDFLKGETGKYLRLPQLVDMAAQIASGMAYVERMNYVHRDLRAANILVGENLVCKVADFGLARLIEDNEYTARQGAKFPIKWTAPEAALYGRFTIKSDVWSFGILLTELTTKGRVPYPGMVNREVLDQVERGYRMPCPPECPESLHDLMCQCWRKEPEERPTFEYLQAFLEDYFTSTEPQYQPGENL
Chain of Mitogen-activated protein kinase kinase kinase 11 (Homo sapiens) (Q16584 whole entry, looked up): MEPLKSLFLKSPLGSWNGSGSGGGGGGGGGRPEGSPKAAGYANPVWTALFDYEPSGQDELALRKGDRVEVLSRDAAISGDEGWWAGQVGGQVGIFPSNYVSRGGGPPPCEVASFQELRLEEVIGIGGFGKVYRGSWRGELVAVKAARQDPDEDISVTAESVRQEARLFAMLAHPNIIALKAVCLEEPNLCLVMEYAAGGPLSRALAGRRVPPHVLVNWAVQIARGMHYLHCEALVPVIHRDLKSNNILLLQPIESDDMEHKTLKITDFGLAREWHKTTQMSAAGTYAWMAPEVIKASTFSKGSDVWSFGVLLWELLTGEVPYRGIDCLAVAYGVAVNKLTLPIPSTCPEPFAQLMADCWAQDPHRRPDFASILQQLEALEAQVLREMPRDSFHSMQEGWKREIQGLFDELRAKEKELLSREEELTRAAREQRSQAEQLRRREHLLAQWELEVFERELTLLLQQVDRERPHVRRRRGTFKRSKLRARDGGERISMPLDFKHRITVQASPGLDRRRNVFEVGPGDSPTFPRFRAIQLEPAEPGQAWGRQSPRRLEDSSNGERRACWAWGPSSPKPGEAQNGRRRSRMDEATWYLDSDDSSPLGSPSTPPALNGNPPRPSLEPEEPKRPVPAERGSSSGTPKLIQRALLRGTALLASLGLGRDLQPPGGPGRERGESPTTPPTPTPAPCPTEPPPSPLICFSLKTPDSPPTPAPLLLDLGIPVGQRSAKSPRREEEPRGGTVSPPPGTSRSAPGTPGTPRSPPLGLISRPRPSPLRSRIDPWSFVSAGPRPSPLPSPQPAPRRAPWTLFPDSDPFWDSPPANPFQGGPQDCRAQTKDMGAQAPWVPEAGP

One may read the IC50 as the concentration at which inhibition is half-maximal. Turning to `CN1CCC(Nc2ccc3ncc(-c4cnn(-c5ccccc5)c4)n3n2)CC1`, the IC50 in series [1] stood at 0.071 µM.
Broadly, the EC50 is the midpoint of the concentration-response curve. As a reminder, the logD is lipophilicity at a set pH, counting ionised and neutral species. A low value points to lower lipophilicity. Turning to `CN1CCC(Nc2ccc3ncc(-c4cnn(-c5ccc(F)cc5)c4)n3n2)CC1`, the EC50 in the series with Plasmodium falciparum was found to be 0.561 µM. Moreover, the IC50 in series [1] came out at 0.045 µM. Moreover, the logD at 12 h, 100 µM in series [2] was 2.8.
Regarding `CN1CCC(Nc2ccc3ncc(-c4cnn(C5CCCC5)c4)n3n2)CC1`, the IC50 in series [1] was 1.98 µM.
`CN1CCC(Nc2ccc3ncc(-c4cnn(-c5ncccc5F)c4)n3n2)CC1` had a logD at 12 h, 100 µM in [2] of 2.9.
Regarding `Cc1cc(F)ccc1-n1cc(-c2cnc3ccc(NC4CCN(C)CC4)nn23)cn1`, in series [2], the logD at 12 h, 100 µM is 2.9.
One may read the Papp as the rate of passage across a membrane or cell layer, normalised by area and donor concentration. Turning to `CN1CCC(Nc2ccc3ncc(-c4cnn(-c5cccc(F)c5)c4)n3n2)CC1`, the EC50 with Plasmodium falciparum came to 0.394 µM. Moreover, the Papp at 5 h, up to 200 µM in series [3] amounted to 110 nm/s. In addition, the IC50 in series [1] was 0.02 µM. The logD at 12 h, 100 µM in series [2] was found to be 3.1.
For `c1ccc(-n2cc(-c3cnc4ccc(NC5CCNCC5)nn34)cn2)cc1`, the inhibition result (in the series listed under Homo sapiens [4]; in series [5]; in [6]; in series [7]; in [8]; in [9]) was “Active” throughout. Moreover, the inhibition result in series [10], in series [11], in series [12], in [13], in [14] and in [15] was “Active” in each case. The inhibition result in series [16], in [17], in series [18], in [19], in series [20] and in series [21] was “Active” each time. The inhibition result in series [22], in series [23], in series [24] and in [25] was “Active” in each case.
Take `CN1CCC(Nc2ccc3ncc(-c4cnn(-c5ccc(F)cn5)c4)n3n2)CC1`: the log distribution coefficient (logD) at 12 h, 100 µM in series [2] stood at 2.9.
The compound `CN1CCC(Nc2ccc3ncc(-c4cnn(-c5ccc(F)cc5F)c4)n3n2)CC1` showed a logD at 12 h, 100 µM in [2] of 2.9.
Regarding `CN1CCC(Nc2ccc3ncc(-c4cnn(Cc5ccccc5F)c4)n3n2)CC1`, in series [1], the IC50 worked out at 0.331 µM. Moreover, in [2], the logD at 12 h, 100 µM came to 3.
For the compound `CN1CCC(Nc2ccc3ncc(-c4cnn(-c5ccc(C#N)cc5)c4)n3n2)CC1`, the inhibition entry (in the series listed under Homo sapiens [4]; in [26]; in [27]; in [5]; in series [6]; in [28]) was “Active” each time. The inhibition result in series [9], in series [29], in series [12], in [13], in series [30] and in series [31] was “Active” in each case. In addition, the inhibition entry in series [14], in series [32], in [33], in [34], in series [15] and in series [35] was “Active” in each case. Also, the inhibition entry (in series [16]; in [17]; in [18]; in series [19]; in [22]; in the series filed under Homo sapiens [36]) was “Active” throughout. Moreover, the inhibition result in series [23], in series [24], in series [37], in [38] and in [25] was “Active” each time.
